Reference: ChEMBL document CHEMBL1177712, “Synthesis and characterization of in vitro and in vivo profiles of hydroxybupropion analogues: aids to smoking cessation” (J Med Chem, 2010)
Active and inactive are the calls of the source.

Legend:
[1] = target: T1, Neuronal acetylcholine receptor; alpha4/beta4 (Homo sapiens, UniProt P30926+P43681); assay: Agonist activity at alpha4beta4 nicotinic receptor in human SH-EP1 cells assessed as induction of radiolabeled Rb+ influx at 0.005 to 100 uM by liquid scintillation counting; type: functional, cell-based
T1 sequence (P30926 whole entry): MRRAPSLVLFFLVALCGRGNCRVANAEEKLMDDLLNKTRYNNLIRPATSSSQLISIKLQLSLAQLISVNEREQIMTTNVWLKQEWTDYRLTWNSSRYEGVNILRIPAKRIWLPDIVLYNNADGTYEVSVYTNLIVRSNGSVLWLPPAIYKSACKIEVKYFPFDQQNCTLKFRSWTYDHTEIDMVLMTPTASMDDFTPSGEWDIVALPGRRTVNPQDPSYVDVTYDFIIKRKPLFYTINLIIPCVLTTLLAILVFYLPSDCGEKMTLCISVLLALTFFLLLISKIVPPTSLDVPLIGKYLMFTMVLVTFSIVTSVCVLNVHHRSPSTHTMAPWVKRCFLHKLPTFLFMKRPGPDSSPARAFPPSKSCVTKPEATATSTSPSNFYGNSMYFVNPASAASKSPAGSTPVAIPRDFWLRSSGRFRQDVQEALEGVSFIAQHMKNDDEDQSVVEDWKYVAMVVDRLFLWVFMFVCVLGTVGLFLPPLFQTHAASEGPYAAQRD
T1 sequence (P43681 whole entry): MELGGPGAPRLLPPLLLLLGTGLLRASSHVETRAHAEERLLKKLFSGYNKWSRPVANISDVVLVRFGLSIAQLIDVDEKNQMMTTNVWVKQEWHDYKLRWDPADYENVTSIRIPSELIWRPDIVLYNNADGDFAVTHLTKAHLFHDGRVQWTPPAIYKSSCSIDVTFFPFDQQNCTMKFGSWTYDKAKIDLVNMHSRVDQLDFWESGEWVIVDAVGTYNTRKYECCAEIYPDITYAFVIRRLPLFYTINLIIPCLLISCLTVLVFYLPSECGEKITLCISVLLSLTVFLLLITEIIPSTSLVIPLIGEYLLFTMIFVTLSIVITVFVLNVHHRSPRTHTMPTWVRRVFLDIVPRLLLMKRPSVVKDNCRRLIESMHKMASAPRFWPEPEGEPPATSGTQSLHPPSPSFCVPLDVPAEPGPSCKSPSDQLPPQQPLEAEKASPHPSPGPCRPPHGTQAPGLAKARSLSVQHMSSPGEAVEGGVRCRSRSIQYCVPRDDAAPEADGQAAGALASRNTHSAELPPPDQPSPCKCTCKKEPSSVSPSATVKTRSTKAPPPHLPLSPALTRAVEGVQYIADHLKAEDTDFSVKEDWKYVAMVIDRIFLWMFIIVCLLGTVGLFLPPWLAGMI
Outline: (§1)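 Cells were labelled with ⁸⁶Rb⁺ for at least 4 h, then exposed for 5 min in efflux buffer (pH 7.4) to test ligand alone at ~5 nM to 100 μM. The lines were TE671/RD (muscle α1β1γδ), SH-SY5Y (α3β4*) and transfected SH-EP1-hα4β2 or -hα4β4. Efflux was Cerenkov-counted. Non-specific efflux was subtracted, and results were normalized to specific efflux from carbamylcholine (1 mM; 3 mM for SH-SY5Y).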

[2] = test system: Mus musculus; assay: Smoke cessation activity in sc dosed ICR mouse assessed as inhibition of nicotine-induced hypothermia administered 15 mins before nicotine challenge measured after 30 mins of nicotine infusion; type: functional, organism-based
Outline: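 Male ICR mice (20–25 g) were pretreated with test drug or saline 15 min before nicotine at 2.5 mg/kg sc. Rectal temperature was taken before and 30 min after nicotine, and the change was calculated. Room temperature was 21–24 °C. AD₅₀ came from at least four doses, with at least 8 mice per dose.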

[3] = test system: Mus musculus; assay: Toxicity in sc dosed ICR mouse assessed occurrence of sedation; type: organism-based; settings: in vivo
[4] = test system: Mus musculus; assay: Smoke cessation activity in sc dosed ICR mouse assessed as inhibition of nicotine-induced antinociception administered 15 mins before nicotine challenge measured after 5 mins of nicotine infusion by tail-flick assay; type: functional, organism-based
Outline: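 Radiant-heat tail-flick latency was read 5 min later (10 s cutoff; baseline 2–4 s) and expressed as %MPE. AD₅₀ came from at least four doses, with at least 8 mice per dose.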

[5] = test system: Mus musculus; assay: Smoke cessation activity in sc dosed ICR mouse assessed as inhibition of nicotine-induced antinociception administered 15 mins before nicotine challenge measured after 5 mins of nicotine infusion by hotplate assay; type: functional, organism-based
Outline: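 Male ICR mice (20–25 g) were pretreated with saline or test drug 15 min before nicotine at 2.5 mg/kg sc. They were tested 5 min later on a 55 °C hot plate (40 s cutoff), and the result was expressed as %MPE. AD₅₀ came from at least four doses, with at least 8 mice per dose.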

[6] = target: Neuronal acetylcholine receptor; alpha4/beta2 (Homo sapiens, UniProt P17787+P43681); assay: Agonist activity at alpha4beta2 nicotinic receptor in human SH-EP1 cells assessed as induction of radiolabeled Rb+ influx at 0.005 to 100 uM by liquid scintillation counting; type: functional, cell-based; outline: as §1
[7] = test system: Mus musculus; assay: Smoke cessation activity in sc dosed ICR mouse assessed as inhibition of nicotine-induced increase in locomotor activity administered 15 mins before nicotine challenge measured after 5 mins of nicotine infusion; type: functional, organism-based
[8] = target: T1, Neuronal acetylcholine receptor; alpha4/beta4; assay: Antagonist activity at alpha4beta4 nicotinic receptor in human SH-EP1 cells assessed as inhibition varbamylcholine-induced radiolabeled Rb+ influx at by liquid scintillation counting; type: functional, cell-based
Outline: (§2)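 ⁸⁶Rb⁺-loaded human cells were given a 5-min efflux with carbamylcholine at EC₈₀–EC₉₀ plus graded test ligand. Non-specific efflux, taken with 100 μM mecamylamine or buffer, was subtracted. IC₅₀ came from a Hill fit of three independent experiments, with SEM given as a multiplication factor.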

[9] = test system: SH-EP1; assay: Selectivity ratio of IC50 for alpha4beta2 nicotinic receptor in human SH-EP1 cells to IC50 for IC50 for human NET; type: cell-based
[10] = test system: Mus musculus; assay: Toxicity in sc dosed ICR mouse assessed occurrence of convulsion; type: organism-based; settings: in vivo
[11] = target: Acetylcholine receptor; alpha1/beta1/delta/gamma (Homo sapiens, UniProt P02708+P07510+P11230+Q07001); assay: Antagonist activity at alpha-1-beta-1-gamma-delta nicotinic receptor in human TE671 cells assessed as inhibition varbamylcholine-induced radiolabeled Rb+ influx at by liquid scintillation counting; type: functional, cell-based, TE-671; outline: as §2
Acetylcholine receptor; alpha1/beta1/delta/gamma, sequence (P02708 whole entry): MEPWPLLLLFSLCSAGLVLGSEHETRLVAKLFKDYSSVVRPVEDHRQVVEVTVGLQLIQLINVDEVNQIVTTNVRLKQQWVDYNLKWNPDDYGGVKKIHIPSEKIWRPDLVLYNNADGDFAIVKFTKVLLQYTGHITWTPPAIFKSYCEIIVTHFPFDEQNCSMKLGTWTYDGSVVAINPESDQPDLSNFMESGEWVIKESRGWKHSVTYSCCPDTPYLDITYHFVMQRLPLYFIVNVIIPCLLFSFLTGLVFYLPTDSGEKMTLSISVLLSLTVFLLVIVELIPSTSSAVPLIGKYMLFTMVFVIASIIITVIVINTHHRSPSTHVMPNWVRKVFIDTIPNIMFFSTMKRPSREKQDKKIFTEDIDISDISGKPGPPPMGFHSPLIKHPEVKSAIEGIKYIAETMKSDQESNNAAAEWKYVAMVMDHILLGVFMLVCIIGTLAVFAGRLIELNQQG
Acetylcholine receptor; alpha1/beta1/delta/gamma, sequence (P07510 whole entry): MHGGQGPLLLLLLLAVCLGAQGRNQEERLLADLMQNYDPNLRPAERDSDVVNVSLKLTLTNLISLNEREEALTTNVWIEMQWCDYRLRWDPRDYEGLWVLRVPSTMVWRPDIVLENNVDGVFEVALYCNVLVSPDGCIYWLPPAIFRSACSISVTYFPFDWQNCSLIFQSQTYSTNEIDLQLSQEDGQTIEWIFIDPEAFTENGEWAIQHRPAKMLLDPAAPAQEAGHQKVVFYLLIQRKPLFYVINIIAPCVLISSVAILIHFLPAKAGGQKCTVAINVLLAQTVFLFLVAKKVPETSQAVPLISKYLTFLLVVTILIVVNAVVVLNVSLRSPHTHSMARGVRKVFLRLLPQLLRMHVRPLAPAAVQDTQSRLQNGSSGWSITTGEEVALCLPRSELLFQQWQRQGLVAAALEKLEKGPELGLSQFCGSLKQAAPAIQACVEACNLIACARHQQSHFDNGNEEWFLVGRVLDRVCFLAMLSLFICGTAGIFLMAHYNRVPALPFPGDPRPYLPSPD
Acetylcholine receptor; alpha1/beta1/delta/gamma, sequence (P11230 whole entry): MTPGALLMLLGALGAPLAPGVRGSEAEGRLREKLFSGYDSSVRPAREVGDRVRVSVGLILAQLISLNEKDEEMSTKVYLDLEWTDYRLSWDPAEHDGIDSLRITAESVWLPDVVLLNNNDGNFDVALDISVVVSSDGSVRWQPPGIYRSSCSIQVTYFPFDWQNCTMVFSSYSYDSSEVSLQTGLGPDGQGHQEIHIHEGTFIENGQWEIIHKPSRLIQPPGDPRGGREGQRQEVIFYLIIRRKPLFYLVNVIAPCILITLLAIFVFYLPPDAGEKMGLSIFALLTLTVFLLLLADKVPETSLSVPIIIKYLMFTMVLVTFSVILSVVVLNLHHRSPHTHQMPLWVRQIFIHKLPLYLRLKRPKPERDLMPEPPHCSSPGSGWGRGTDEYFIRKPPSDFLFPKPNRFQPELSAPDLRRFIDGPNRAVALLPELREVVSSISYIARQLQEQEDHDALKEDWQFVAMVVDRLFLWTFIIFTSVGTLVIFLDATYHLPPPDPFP
Acetylcholine receptor; alpha1/beta1/delta/gamma, sequence (Q07001 whole entry): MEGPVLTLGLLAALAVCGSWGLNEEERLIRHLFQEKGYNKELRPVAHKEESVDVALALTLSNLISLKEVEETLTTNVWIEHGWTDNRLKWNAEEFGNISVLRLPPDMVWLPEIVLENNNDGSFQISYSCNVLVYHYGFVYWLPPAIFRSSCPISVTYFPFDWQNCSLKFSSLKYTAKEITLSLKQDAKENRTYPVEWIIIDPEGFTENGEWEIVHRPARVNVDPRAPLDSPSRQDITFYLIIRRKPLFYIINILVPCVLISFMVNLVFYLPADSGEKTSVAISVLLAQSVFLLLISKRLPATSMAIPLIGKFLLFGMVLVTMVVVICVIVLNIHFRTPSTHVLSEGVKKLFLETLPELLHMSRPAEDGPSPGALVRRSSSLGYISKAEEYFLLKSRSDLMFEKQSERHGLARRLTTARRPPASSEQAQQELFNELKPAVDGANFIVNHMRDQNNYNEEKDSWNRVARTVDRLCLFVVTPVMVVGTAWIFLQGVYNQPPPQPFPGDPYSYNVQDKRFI

SMILES: C[C@@H]1NC(C)(C)CO[C@@]1(O)c1ccc(F)cc1
- Activity [1]: inactive
- IC50 [2]: 5.67 mg/kg
- Activity [3]: Non-toxic
- IC50 [4]: 0.013 mg/kg
- IC50 [5]: > 15 mg/kg
- Activity [6]: inactive
- IC50 [7]: > 15 mg/kg
- IC50 [8]: > 100 µM
- Ratio IC50 [9]: 3
- Activity [10]: Non-toxic

SMILES: C[C@@H]1NC(C)(C)CO[C@@]1(O)c1cccc(F)c1
- IC50 [11]: > 100 µM
- Activity [1]: inactive
- IC50 [2]: 4.4 mg/kg
- Activity [3]: Non-toxic
- IC50 [4]: 0.012 mg/kg
- IC50 [5]: 8.6 mg/kg
- Activity [6]: inactive
- IC50 [7]: > 15 mg/kg
- IC50 [8]: > 100 µM
- Ratio IC50 [9]: 1.7
- Activity [10]: Non-toxic

SMILES: C[C@@H]1N(C)C(C)(C)CO[C@@]1(O)c1cccc(Cl)c1
- Activity [1]: inactive
- IC50 [2]: > 15 mg/kg
- Activity [3]: Non-toxic
- IC50 [4]: 0.016 mg/kg
- IC50 [5]: > 15 mg/kg
- Activity [6]: inactive
- IC50 [7]: > 15 mg/kg
- Activity [10]: Non-toxic

SMILES: C[C@@H]1NC(C)(C)CO[C@@]1(O)c1cccc(Cl)c1 [RADAFAXINE]
- Activity [3]: Non-toxic
- IC50 [4]: 0.2 mg/kg
- IC50 [5]: 1 mg/kg
- IC50 [7]: 0.9 mg/kg
- Activity [10]: Non-toxic

SMILES: CC[C@@H]1NC(C)(C)CO[C@@]1(O)c1cccc(Cl)c1
- Activity [1]: inactive
- IC50 [2]: 7 mg/kg
- Activity [3]: Non-toxic
- IC50 [4]: 0.004 mg/kg
- IC50 [5]: 3.7 mg/kg
- Activity [6]: inactive
- IC50 [7]: 10.3 mg/kg
- Ratio IC50 [9]: 67
- Activity [10]: Non-toxic

SMILES: C[C@@H]1N(C)C(C)(C)CO[C@@]1(O)c1ccc(Cl)cc1
- Activity [1]: inactive
- IC50 [2]: > 15 mg/kg
- Activity [3]: Non-toxic
- IC50 [4]: 0.32 mg/kg
- IC50 [5]: > 15 mg/kg
- Activity [6]: inactive
- IC50 [7]: > 15 mg/kg
- Activity [10]: Non-toxic

SMILES: C[C@@H]1NC(C)(C)CO[C@@]1(O)c1ccc(Cl)cc1
- Activity [1]: inactive
- IC50 [2]: > 15 mg/kg
- Activity [3]: Non-toxic
- IC50 [4]: 0.019 mg/kg
- IC50 [5]: > 15 mg/kg
- Activity [6]: inactive
- IC50 [7]: > 15 mg/kg
- Activity [10]: Non-toxic

SMILES: C[C@@H]1NC(C)(C)CO[C@@]1(O)c1ccc(-c2ccccc2)cc1
- IC50 [2]: > 15 mg/kg
- Activity [3]: Non-toxic
- IC50 [4]: 0.021 mg/kg
- IC50 [5]: > 15 mg/kg
- IC50 [7]: > 15 mg/kg
- Activity [10]: Non-toxic

SMILES: Cc1cccc([C@]2(O)OCC(C)(C)N[C@H]2C)c1
- Activity [1]: inactive
- IC50 [2]: 2.3 mg/kg
- Activity [3]: Non-toxic
- IC50 [4]: 0.054 mg/kg
- IC50 [5]: 7.6 mg/kg
- Activity [6]: inactive
- IC50 [7]: > 15 mg/kg
- Ratio IC50 [9]: 5.3
- Activity [10]: Non-toxic

SMILES: C[C@H]1NC(C)(C)CO[C@]1(O)c1cccc(Cl)c1
- IC50 [2]: > 15 mg/kg
- Activity [3]: Non-toxic
- IC50 [4]: 2.5 mg/kg
- IC50 [5]: 10.3 mg/kg
- IC50 [7]: > 15 mg/kg
- Activity [10]: Non-toxic

SMILES: CC1NC(C)(C)COC1(O)c1cc(Cl)cc(Cl)c1 (racemic)
- Activity [1]: inactive
- IC50 [2]: > 15 mg/kg
- Activity [3]: Non-toxic
- IC50 [4]: > 15 mg/kg
- IC50 [5]: > 15 mg/kg
- Activity [6]: inactive
- IC50 [7]: 1.9 mg/kg
- Ratio IC50 [9]: 4.5
- Activity [10]: Non-toxic
